{"data": "Results pooled from the literature", "cell line": "A2780", "read-out": "cell growth or viability", "note": "Compare with care: the assays were run in different laboratories."}
{"Structure (SMILES)": "CC(=O)O[C@H]1C(=O)[C@@]2(C)[C@H]([C@H](OC(=O)c3ccccc3)[C@]3(O)C[C@H](OC(=O)[C@H](O)[C@@H](NC(=O)c4ccccc4)c4ccccc4)C(C)=C1C3(C)C)[C@]1(OC(C)=O)CO[C@@H]1C[C@@H]2O", "assay": "fluorescence", "setting": "72 h", "measurement": "IC50", "result": "0.26 nM"}
{"Structure (SMILES)": "Cc1ccc2ccc3ccc(C)nc3c2n1.[C-]#[N+]c1ccc(C)cc1.[C-]#[O+].[C-]#[O+].[C-]#[O+].[Re+]", "assay": "MTT", "setting": "24 h", "measurement": "EC50", "result": "1400 nM"}
{"Structure (SMILES)": "CC[C@@H]1C=CC(=O)O[C@@H]1C[C@@H](O)[C@H](C)[C@H](OC)[C@@H](C)Cc1ccc(F)cc1", "assay": "MTT", "setting": "48 h", "measurement": "GI50", "result": "215 nM"}
{"Structure (SMILES)": "CC(=O)O[C@H]1C(=O)[C@@]2(C)[C@H]([C@H](OC(=O)c3ccccc3)[C@]3(O)C[C@H](OC(=O)[C@H](O)[C@@H](NC(=O)c4ccccc4)c4ccccc4)C(C)=C1C3(C)C)[C@]1(OC(C)=O)CO[C@@H]1C[C@@H]2O", "assay": "CCK-8", "setting": "72 h", "measurement": "IC50", "result": "8.2 nM"}
{"Structure (SMILES)": "CC[C@@H]1C=CC(=O)O[C@@H]1C[C@@H](O)[C@H](C)[C@H](OC)[C@@H](C)Cc1ccccc1", "assay": "MTT", "setting": "48 h", "measurement": "GI50", "result": "81.9 nM"}
{"Structure (SMILES)": "COc1c2c(cc3c1OCO3)[C@]13C=C[C@H](OC)C[C@H]1N(C2)C[C@H]3OC(=O)c1cccc(C)c1", "assay": "WST-1", "measurement": "IC50", "result": "> 10000 nM"}
{"Structure (SMILES)": "CC(C)C(=O)Nc1ccc([N+](=O)[O-])c(C(F)(F)F)c1", "assay": "CCK-8", "setting": "48 h", "measurement": "IC50", "result": "> 50000 nM"}
{"Structure (SMILES)": "CCOc1cc(OCC)cc(C(=O)O[C@@H]2CN3Cc4c(cc5c(c4OC)OCO5)[C@@]24C=C[C@H](OC)C[C@@H]34)c1", "assay": "WST-1", "measurement": "IC50", "result": "7800 nM"}
{"Structure (SMILES)": "CC[C@@H]1C=CC(=O)O[C@@H]1C[C@@H](O)[C@H](C)[C@H](O)[C@@H](C)Cc1ccc(F)cc1", "assay": "MTT", "setting": "48 h", "measurement": "GI50", "result": "29.7 nM"}
